Measured values from ChEMBL document CHEMBL3120102, “Structure-based design, synthesis and biological evaluation of novel anthra[1,2-d]imidazole-6,11-dione homologues as potential antitumor agents” (2013).

Experiments:
Format in all cases: functional
UACC-62 = assay: Cytotoxicity against human UACC62 cells assessed as growth inhibition after 48 hrs by SRB assay
How it was run: (§1)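 NCI 60-cell-line screen, two stages. Five-dose testing at […]. Cellular protein measured by sulforhodamine B colorimetry after 48 h drug exposure. A time-zero control and drug-free plates are used to derive GI50, TGI and LC50 from dose-response curves plotted as log10 concentration per cell line.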

[1] = (§2) Cytotoxicity against human OVCAR5 cells assessed as growth inhibition after 48 hrs by SRB assay; conditions: OVCAR-5, 48 h
How it was run: (§3)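 NCI 60-cell-line screen, five-dose stage: each cell line exposed for 48 h to five concentrations spanning five log steps; cellular protein measured by sulforhodamine B colorimetry. A time-zero cell control and plates without drug are used to derive GI50, TGI and LC50 from log-concentration dose-response curves.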

OVCAR-5 = assay: as §2; how it was run: as §3
MDA-MB-435 = assay: Cytotoxicity against human MDA-MB-435 cells assessed as growth inhibition after 48 hrs by SRB assay; how it was run: as §3
M14 = assay: Cytotoxicity against human M14 cells assessed as growth inhibition after 48 hrs by SRB assay
How it was run: (§4)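 NCI 60-cell-line five-dose screen at […]. Drug exposure was 48 h, followed by sulforhodamine B protein staining. GI50, TGI and LC50 were calculated against a time-zero control and untreated plates, with dose–response curves plotted from log10 concentration.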

RXF 393 = assay: Cytotoxicity against human RXF393 cells assessed as growth inhibition after 48 hrs by SRB assay; how it was run: as §3
HT-29 = assay: Cytotoxicity against human HT-29 cells assessed as cell growth at 10 uM after 48 hrs by SRB assay; conditions: HT-29, 48 h, read-out: Activity
NCI-H322M = assay: Cytotoxicity against human NCI-H322M cells assessed as growth inhibition after 48 hrs by SRB assay; how it was run: as §3
HCT-116 = assay: Cytotoxicity against human HCT116 cells assessed as growth inhibition after 48 hrs by SRB assay; how it was run: as §4
NCI-H226 = assay: Cytotoxicity against human NCI-H226 cells assessed as growth inhibition after 48 hrs by SRB assay; how it was run: as §3
SF-295 = assay: Cytotoxicity against human SF295 cells assessed as growth inhibition after 48 hrs by SRB assay; how it was run: as §3
OVCAR-3 = assay: Cytotoxicity against human OVCAR3 cells assessed as growth inhibition after 48 hrs by SRB assay; how it was run: as §3
CCRF-CEM = assay: Cytotoxicity against human CCRF-CEM cells assessed as growth inhibition after 48 hrs by SRB assay; how it was run: as §4
A498 = assay: Cytotoxicity against human A498 cells assessed as growth inhibition after 48 hrs by SRB assay; how it was run: as §4
HCT-15 = assay: Cytotoxicity against human HCT15 cells assessed as growth inhibition after 48 hrs by SRB assay; how it was run: as §4
SR = assay: Cytotoxicity against human SR cells assessed as growth inhibition after 48 hrs by SRB assay; how it was run: as §1
MDA-MB-231 = assay: Cytotoxicity against human MDA-MB-231 cells assessed as growth inhibition after 48 hrs by SRB assay; how it was run: as §3
NCI-H460 = assay: Cytotoxicity against human NCI-H460 cells assessed as growth inhibition after 48 hrs by SRB assay; how it was run: as §3
Malme-3M = assay: Cytotoxicity against human MALME-3M cells assessed as growth inhibition after 48 hrs by SRB assay; how it was run: as §4
NCI-H23 = assay: Cytotoxicity against human NCI-H23 cells assessed as growth inhibition after 48 hrs by SRB assay; how it was run: as §3
BT-549 = assay: Cytotoxicity against human BT549 cells assessed as growth inhibition after 48 hrs by SRB assay; how it was run: as §4
SK-MEL-28 = assay: Cytotoxicity against human SK-MEL-28 cells assessed as growth inhibition after 48 hrs by SRB assay; how it was run: as §3
SK-OV-3 = assay: Cytotoxicity against human SKOV3 cells assessed as growth inhibition after 48 hrs by SRB assay; how it was run: as §3
HL-60(TB) = assay: Cytotoxicity against human HL-60(TB) cells assessed as growth inhibition after 48 hrs by SRB assay
How it was run: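 NCI 60-cell panel five-concentration stage (0.01, 0.1, 1, 10, 100) in HL-60(TB). Cellular protein was measured by sulforhodamine B colorimetry after 48 h of exposure. A time-zero cell control and untreated plates allowed calculation of GI50, TGI and LC50. These were read from log10 concentration dose-response curves.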

## CN(C)CCCSc1nc2ccc3c(c2[nH]1)C(=O)c1ccccc1C3=O
UACC-62
  growth inhibition (GI): Dose-dependent effect
UACC-62; UACC-62, 48 h
  GI50: 10.8 µM
  TGI: 23 µM
[1]
  GI50: 12.7 µM
  TGI: 25.9 µM
OVCAR-5
  growth inhibition (GI): Dose-dependent effect
MDA-MB-435
  growth inhibition (GI): Dose-dependent effect
MDA-MB-435; MDA-MB-435, 48 h
  GI50: 10.4 µM
  TGI: 22.2 µM
M14
  growth inhibition (GI): Dose-dependent effect
M14; M14, 48 h
  GI50: 7.05 µM
  TGI: 20.7 µM
RXF 393
  growth inhibition (GI): Dose-dependent effect
RXF 393; RXF 393, 48 h
  GI50: 1.89 µM
  TGI: 12.8 µM
RXF 393; RXF 393, 48 h, read-out: LC50 (the source's name)
  CC50: 42.3 µM
HT-29
  growth at 10 µM: 17.8%
NCI-H322M
  GI50: 0.72 µM
  TGI: 20.6 µM
  growth inhibition (GI): Dose-dependent effect
HCT-116
  growth inhibition (GI): Dose-dependent effect
HCT-116; HCT-116, 48 h
  GI50: 1.85 µM
  TGI: 8.75 µM
NCI-H226
  growth inhibition (GI): Dose-dependent effect
NCI-H226; NCI-H226, 48 h
  TGI: 22.1 µM
SF-295
  growth inhibition (GI): Dose-dependent effect
SF-295; SF-295, 48 h
  GI50: 14.8 µM
  TGI: 28.4 µM
OVCAR-3
  growth inhibition (GI): Dose-dependent effect
OVCAR-3; OVCAR-3, 48 h
  GI50: 3.73 µM
  TGI: 18.2 µM
CCRF-CEM
  GI50: 1.29 µM
  TGI: 4.36 µM
  growth inhibition (GI): Dose-dependent effect
A498
  growth inhibition (GI): Dose-dependent effect
A498; A498, 48 h
  GI50: 12.1 µM
  TGI: 24.8 µM
A498; A498, 48 h, read-out: LC50 (the source's name)
  CC50: 51 µM
HCT-15
  growth inhibition (GI): Dose-dependent effect
HCT-15; HCT-15, 48 h
  GI50: 0.68 µM
  TGI: 15 µM
SR
  GI50: 0.43 µM
  TGI: 3.47 µM
  growth inhibition (GI): Dose-dependent effect
MDA-MB-231
  growth inhibition (GI): Dose-dependent effect
MDA-MB-231; MDA-MB-231, 48 h
  GI50: 4.96 µM
  TGI: 19.3 µM
NCI-H460
  growth inhibition (GI): Dose-dependent effect
NCI-H460; NCI-H460, 48 h
  TGI: 12.8 µM
Malme-3M
  GI50: 13.9 µM
  TGI: 27 µM
  growth inhibition (GI): Dose-dependent effect
Malme-3M; read-out: LC50 (the source's name)
  CC50: 52.4 µM
NCI-H23
  growth inhibition (GI): Dose-dependent effect
NCI-H23; NCI-H23, 48 h
  TGI: 19.7 µM
BT-549
  growth inhibition (GI): Dose-dependent effect
BT-549; BT-549, 48 h
  GI50: 9.13 µM
  TGI: 21.8 µM
SK-MEL-28
  growth inhibition (GI): Dose-dependent effect
SK-MEL-28; SK-MEL-28, 48 h
  GI50: 13.5 µM
  TGI: 26.3 µM
SK-OV-3
  growth inhibition (GI): Dose-dependent effect
SK-OV-3; SK-OV-3, 48 h
  GI50: 1.72 µM
  TGI: 20.7 µM
HL-60(TB)
  growth inhibition (GI): Dose-dependent effect
HL-60(TB); HL-60, 48 h
  GI50: 2.41 µM
  TGI: 8.52 µM
